According to article PMC3133600 (Journal of the American Chemical Society, 2011):
Where two headings read alike, the source gives them in different places.

Columns and labels:
[1] = test system: HIF-1α levels in MCF7 cells; experiment: Cellular HIF-1α levels; type: cell-based, human; conditions: 24 hours
human JMJD2C(1–420) = biological target: T1, human JMJD2C(1–420) (Homo sapiens, UniProt Q9H3R0); type: biochemical; conditions: at up to 50 μM, the highest concentration tested
T1 sequence (Q9H3R0 1-420): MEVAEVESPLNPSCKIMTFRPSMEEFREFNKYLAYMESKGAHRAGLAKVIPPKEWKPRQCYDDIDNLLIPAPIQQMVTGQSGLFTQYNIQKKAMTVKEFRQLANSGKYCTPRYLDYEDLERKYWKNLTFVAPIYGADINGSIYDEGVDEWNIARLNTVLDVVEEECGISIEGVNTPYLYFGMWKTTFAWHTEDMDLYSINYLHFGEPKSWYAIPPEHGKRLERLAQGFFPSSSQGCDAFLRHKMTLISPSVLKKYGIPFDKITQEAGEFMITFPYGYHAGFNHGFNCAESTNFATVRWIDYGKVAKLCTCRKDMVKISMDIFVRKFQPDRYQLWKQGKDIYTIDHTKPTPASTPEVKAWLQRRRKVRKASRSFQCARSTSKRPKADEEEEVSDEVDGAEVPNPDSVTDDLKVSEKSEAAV

[2] = biological target: T2, JMJD2A (H3K9me3 and H3K36me3 demethylase) (Homo sapiens, UniProt O75164); experiment: JMJD2A enzyme inhibition in vitro; type: biochemical; conditions: at up to 50 μM, the highest concentration tested
T2 sequence (O75164 1-1064): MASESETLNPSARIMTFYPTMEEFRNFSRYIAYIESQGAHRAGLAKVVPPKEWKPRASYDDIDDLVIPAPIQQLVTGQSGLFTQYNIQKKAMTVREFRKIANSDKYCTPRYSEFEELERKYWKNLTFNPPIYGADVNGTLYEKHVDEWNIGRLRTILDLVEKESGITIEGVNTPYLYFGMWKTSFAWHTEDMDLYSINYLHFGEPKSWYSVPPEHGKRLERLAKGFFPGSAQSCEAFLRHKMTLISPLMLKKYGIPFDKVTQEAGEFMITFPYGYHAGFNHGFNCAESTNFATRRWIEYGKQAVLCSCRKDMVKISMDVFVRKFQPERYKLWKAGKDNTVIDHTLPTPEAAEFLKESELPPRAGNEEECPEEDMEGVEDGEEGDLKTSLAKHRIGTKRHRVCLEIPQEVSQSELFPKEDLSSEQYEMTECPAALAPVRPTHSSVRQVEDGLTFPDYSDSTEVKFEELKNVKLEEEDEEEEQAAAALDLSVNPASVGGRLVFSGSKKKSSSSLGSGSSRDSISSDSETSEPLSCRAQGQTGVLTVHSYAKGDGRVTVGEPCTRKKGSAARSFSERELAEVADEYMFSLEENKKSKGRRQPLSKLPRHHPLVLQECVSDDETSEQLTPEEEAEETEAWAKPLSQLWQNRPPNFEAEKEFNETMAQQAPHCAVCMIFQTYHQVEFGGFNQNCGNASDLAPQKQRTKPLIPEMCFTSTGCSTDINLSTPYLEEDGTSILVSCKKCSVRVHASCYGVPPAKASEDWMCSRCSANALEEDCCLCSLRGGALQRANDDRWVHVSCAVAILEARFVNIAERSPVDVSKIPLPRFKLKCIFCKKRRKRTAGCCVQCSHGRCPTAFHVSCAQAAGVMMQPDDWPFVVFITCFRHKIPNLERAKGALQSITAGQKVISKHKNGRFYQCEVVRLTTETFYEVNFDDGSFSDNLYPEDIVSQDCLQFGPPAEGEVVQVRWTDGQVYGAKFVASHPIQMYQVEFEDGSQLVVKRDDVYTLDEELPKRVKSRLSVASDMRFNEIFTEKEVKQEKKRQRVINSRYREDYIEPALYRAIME

[3] = biological target: FAD-dependent demethylase, LSD1 (Homo sapiens, UniProt O60341); experiment: LSD1 enzyme inhibition in vitro; type: biochemical; conditions: at up to 50 μM, the highest concentration tested
[4] = test system: class I or class II HDACs; experiment: HDAC enzyme inhibition in vitro; type: biochemical; conditions: at up to 50 μM, the highest concentration tested
[5] = test system: JMJD2C-sensitive oesophageal carcinoma cell line KYSE150; experiment: KYSE150 growth inhibition assay; type: cell-based; conditions: read-out: GI50, KYSE150 cell growth; treatment for 48 hours
[6] = Stability in KYSE150 cell growth media; type: in vitro ADME; conditions: 37 °C, 48 hours, extraction with 3:1 chloroform:isopropanol
[7] = test system: H3K4me3 and H3K9me3 levels in KYSE150 cells; type: cell-based
Method in brief: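 KYSE150 cells were immunostained for H3K4me3 and H3K9me3 in a quantitative image-based assay. Image quantification gave half-maximal effective concentrations for each mark.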

[8] = test system: H3K4me3 and H3K9me3 levels in MCF7 cells; type: cell-based, human
[9] = test system: JMJD2C(1–420)-GFP fusion protein in HeLa cells; experiment: H3K9me3 immunostaining in HeLa cells ectopically expressing JMJD2C; type: cell-based, human; conditions: 10 μM, 48 hours
Method in brief: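 HeLa cells were transfected with JMJD2C(1–420)-GFP, then treated with DMSO or 10 μM test compound. After 48 h they were immunostained with anti-H3K9me3 antibody and DAPI nuclear stain. H3K9me3 was compared in GFP-transfected cells.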

[10] = test system: histone methylation marks in KYSE150 cells; experiment: Western blotting of histone methylation marks in KYSE150 cells; type: cell-based; conditions: 48 hours
Method in brief: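 KYSE150 cells received DMSO, DFO 150 μM or DMOG 1 mM as positive controls for Fe²⁺/α-ketoglutarate hydroxylase inhibition, or test compound at 5, 10 or 15 μM, for 48 h. Histone methylation marks were assessed by Western blot, with histone levels based on coomassie stain.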

C2C12 cells = experiment: Myotube formation in C2C12 cells; type: cell-based; conditions: C2C12 cells in differentiation media, 6 days
Method in brief: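 C2C12 cells in differentiation media were given DMSO or test compound at 1, 2 or 4 μM. After 6 days they were immunostained with anti-myosin heavy chain antibody plus DAPI. MHC-positive myotubes were scored from the images.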

[11] = test system: UTX-targeted genes Myog and CKm in C2C12 cells; experiment: RT-PCR of UTX-targeted genes during myogenesis; type: cell-based; conditions: differentiating C2C12 myoblast, 1, 2 and 4 μM, 6 days
Method in brief: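 Differentiating C2C12 myoblasts were given DMSO or test compound (1, 2, 4 μM) in differentiation media. mRNA was collected after 6 days, and RT-PCR measured Myog and Ckm.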

[12] = DFO at 150 μM, DMOG at 1 and 2 mM

For `CC(=O)N(O)CCCCCNC(=O)CCC(=O)N(O)CCCCCNC(=O)CCC(=O)N(O)CCCCCN` [DFO, desferoxamine], the “cellular HIF-1α levels” value [1, 12] was “significantly increased”.
In the case of `COC(=O)CNC(=O)C(=O)OC` [DMOG], the “cellular HIF-1α levels” value [1, 12] is reported as “significantly increased”.
For `COC(=O)/C=C/C(=O)N(O)CCCCNCc1ccc(COC(=O)Nc2cccc3ccccc23)cc1` [Methylstat, methylstat], the “inhibition of enzymatic activity of JMJD2C” value (human JMJD2C(1–420)) was “does not inhibit”, the “inhibition of enzymatic activity of JMJD2A” value [2] was “does not inhibit” and the “inhibition of enzymatic activity of LSD1” value [3] was “does not inhibit”. The “inhibition of enzymatic activity of HDACs” value [4] was “does not inhibit”, the GI50 [5] was about 5.1 µM and the “recovered unchanged after incubation in cell growth media” value [6] was 88%. The “increase of the H3K9me3 mark” value [7] was 10.8 fold, the EC50 ([7]; read-out: EC50 for H3K4me3) was 10.3 µM and the EC50 ([7]; read-out: EC50 for H3K9me3) was 8.6 µM. The “increase of the H3K9me3 mark” value [8] was 4.5 fold, the EC50 ([8]; read-out: EC50 for H3K4me3) was 6.7 µM and the EC50 ([8]; read-out: EC50 for H3K9me3) was 6.3 µM. For the same compound, the “cellular HIF-1α levels” value ([1]; at up to 15 μM, the highest concentration tested) was “did not affect”, the “reduction of H3K9me3 level by JMJD2C(1–420)-GFP” value [9] was “reversed” and the “methylation of H3K4, H3K9, H3K27 and H3K36 (Western blotting)” value ([10]; KYSE150 cells, 5, 10 and 15 μM, concentration-dependent) was “induces hypermethylation”. For the same compound, the “cellular levels of H3K79me3 and H4K20me3” value ([10]; KYSE150 cells) was “induces increased cellular levels”, the “concentration sufficient to prevent the formation of MHC-positive myotubes” value (C2C12 cells) was 2 µM and the “expression of UTX-targeted genes Myog and CKm (RT-PCR)” value [11] was “loss of expression”.
